# Assays:
# DOX-induced HF mice [1] = assay: Survival in acute DOX-induced HF mouse model; format: in vivo, mouse (ICR)
# In short: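 Male ICR mice (about 40 g, 10 weeks) had acute heart failure induced by a single i.p. 15 mg/kg DOX dose. From Day 15 to 28 they were dosed i.p. daily with test compound (50, 100 or 200 mg/kg), cedilanid 150 mg/kg or PBS 10 mL/kg. Deaths were recorded daily, and survival was analysed by Kaplan–Meier.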
# TFRC [2] = assay: Immunoblot of TFRC in heart tissues; format: in vivo, mouse; conditions: glycnsisitin A with or without DOX, DOX alone in HF tissue
# [3] = system: primary adult rat cardiomyocytes; assay: LDH release of primary cardiomyocytes; format: cell-based; conditions: 12 h
# In short: (§1)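 Cardiomyocytes came from male SD rats (about 280 g), isolated by Langendorff collagenase II/hyaluronidase perfusion and purified by three gravity sedimentations. They were cultured on laminin in M199 with 10% FBS, penicillin-streptomycin and glutamine. Cells were exposed with or without DOX and with or without test compound for 12 h. Cells and supernatant were measured with commercial ATP and LDH-activity kits. Mean ± SEM.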
# DOX-induced HF mice [4] = assay: Serum CK and LDH activity in DOX-induced HF mice; format: in vivo, mouse (ICR); conditions: glycnsisitin A i.p. daily Days 15–28
# In short: (§2)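 Male ICR mice (about 40 g, 10-week-old, SPF) received a single i.p. DOX dose of 15 mg/kg; heart failure was established by Day 14. On Days 15–28 they were dosed i.p. daily with test compound (50, 100 or 200 mg/kg), cedilanid 150 mg/kg, or PBS 10 mL/kg. Blood was taken 8 h after dosing on Day 29 and spun 4500 rpm, 15 min, 4 °C. Serum CK and LDH activities and BNP and NT-proBNP were measured by kits. Mean ± SEM.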
# transferrin [5] = assay: Immunoblot of transferrin in heart tissues; format: in vivo, mouse
# [6] = system: primary adult rat cardiomyocytes; assay: Trypan blue staining of dead cells, primary cardiomyocytes + DOX; format: cell-based
# [7] = system: myocardium of DOX-treated mice; assay: Myocardial iron content; format: in vivo, mouse; conditions: with or without glycnsisitin A, ferrozine, 550 nm
# In short: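 Heart tissue from DOX-induced heart-failure mice (± test compound) was homogenised in lysate. Homogenate was mixed 1:1 with permanganate-containing solution A and held 1 h at 60 °C, then cooled. Iron (ferrozine) detection reagent was added for 30 min at room temperature. Absorbance was read at 550 nm and iron content calculated from a standard curve.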
# [8] = system: primary adult rat cardiomyocytes; assay: Total ROS by DCFH-DA staining, flow cytometry; format: cell-based
# transferrin [9] = target: T1, transferrin (Homo sapiens, UniProt P02787); assay: Protein half-life of transferrin after CHX; format: cell-based; conditions: compared with control
# [10] = system: primary adult rat cardiomyocytes; assay: LDH activity in supernatant of primary cardiomyocytes, TFRC neutralization; format: cell-based; conditions: DOX + glycnsisitin A; with or without TFRC block
# In short: (§3)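 Adult cardiomyocytes were isolated from male Sprague-Dawley rats (about 280 g) by Langendorff perfusion with collagenase II and hyaluronidase. They were purified by three gravity sedimentations and cultured on laminin in M199 with 10% FBS, pen-strep and glutamine. Cells were pretreated with TFRC-neutralizing antibody (level not stated), then given DOX ± test compound for 12 h. Cells and supernatant were assayed with commercial LDH-activity or ATP kits. Mean ± SEM.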
# transferrin [11] = target: T1, transferrin; assay: Relative mRNA level of transferrin in cardiomyocytes; format: cell-based; conditions: cultured cardiomyocytes
# [12] = system: transferrin–TFRC interaction; assay: Cellular immunoprecipitation of transferrin with TFRC; format: cell-based; conditions: anti-His immunoprecipitation, blotted anti-transferrin and anti-TFRC
# DOX-induced HF mice [13] = assay: Heart histology; format: in vivo, mouse (ICR); conditions: compared with cedilanid
# In short: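 Heart failure was induced in male ICR mice by a single i.p. DOX dose (15 mg/kg). Test compound (50/100/200 mg/kg), cedilanid ([…]) or PBS was then given i.p. daily on Days 15–28. Hearts were collected on Day 29, fixed in 4% paraformaldehyde and sectioned. H&E staining was scored for myocardial histopathology; Masson trichrome was quantified as relative fibrosis area.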
# TFRC [14] = assay: Protein half-life of TFRC after CHX; format: cell-based; conditions: compared with control
# [15] = system: primary adult rat cardiomyocytes; assay: ATP levels of primary cardiomyocytes; format: cell-based; conditions: 12 h
# In short: as §1
# [16] = system: primary adult rat cardiomyocytes; assay: Alamar blue assay, DOX-injured primary cardiomyocytes; format: cell-based
# In short: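 Cardiomyocytes came from male Sprague-Dawley rats (~280 g) by Langendorff perfusion with collagenase II/hyaluronidase/BSA and stepwise CaCl2. Cells were purified by three gravity sedimentations and cultured on laminin in M199 with 10% FBS, penicillin-streptomycin and 1% glutamine. DOX-injured cells received test compound, and viability was read by alamar blue.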
# [17] = system: primary adult rat cardiomyocytes; assay: ATP content of primary cardiomyocytes, TFRC neutralization; format: cell-based; conditions: DOX-injured cardiomyocytes + glycnsisitin A; with or without NAb-anti-TFRC
# In short: as §3
# [18] = system: primary adult rat cardiomyocytes; assay: Mitochondrial ROS by MitoSOX staining; format: cell-based; conditions: 10 μmol/L glycnsisitin A with 8.6 μmol/L DOX, 6 h, confocal
# In short: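 Primary adult rat cardiomyocytes in glass-bottomed confocal dishes received test compound and/or DOX for 6 h. They were then loaded with MitoSOX Red for 30 min at 37 °C, 5% CO2, in the dark, and washed three times with warm HBSS containing Ca/Mg. Fluorescence was imaged by laser confocal microscopy (ex 396/em 610 nm).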
# [19] = system: primary adult rat cardiomyocytes; assay: Iron content of primary cardiomyocytes, TFRC neutralization; format: cell-based; conditions: glycnsisitin A + DOX; with or without NAb-anti-TFRC pretreatment
# In short: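 Langendorff-isolated adult rat cardiomyocytes in six-well plates were pretreated ± TFRC-neutralizing antibody, then given DOX and test compound. After two PBS washes, cells were lysed 2 h at room temperature on a shaker. Lysate was mixed 1:1 with permanganate-containing solution A and held 1 h at 60 °C, then cooled. Ferrozine iron reagent was added for 30 min at room temperature. A550 was read and iron calculated from a standard curve.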
# transferrin [20] = target: T1, transferrin; assay: SPR on transferrin-coated CM5 sensor chips; format: binding
# In short: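 Test compound was flowed over at a range of concentrations and response units recorded. KD was derived by the instrument's evaluation fitting.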
# DOX-induced HF mice [21] = assay: Echocardiography in DOX-induced HF mice; format: in vivo, mouse (ICR); conditions: compared with cedilanid
# In short: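 Male ICR mice (~40 g, 10 weeks) got a single i.p. DOX 15 mg/kg, with HF established by Day 14. On Day 28, 8 h post-dose, mice were anesthetized with avertin on a 37 °C table. M-mode short-axis scans at papillary level (10 MHz, 10–20 cycles) gave LVAWd.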
# DOX-induced HF mice [22] = assay: BNP and NT-proBNP levels in DOX-induced HF mice; format: in vivo, mouse (ICR); conditions: compared to DOX-induced HF mice
# In short: as §2
# TFRC [23] = assay: Relative mRNA level of TFRC in cardiomyocytes; format: cell-based; conditions: cultured cardiomyocytes
# H9C2 cardiomyocytes = assay: Alamar blue cell viability, DOX-injured H9C2 cardiomyocytes; format: cell-based, rat; conditions: in vitro model of DOX-induced cardiomyocyte injury
# In short: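 H9C2 cells were grown in DMEM with 10% FBS and penicillin-streptomycin at 37 °C, 5% CO2, then seeded at 5000/well overnight. Cells were co-treated with DOX and test compound for 12 h, then incubated 4 h in medium with 10% alamar blue. Fluorescence was read at ex 530/em 590 nm. Viability = (treated − medium)/(control − medium) × 100; EC50 calculated.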
# cancer cells = conditions: clinical limitation; ref [29]; cited from earlier work
# HF patients = conditions: supplementation; ref [8], [9]; cited from earlier work
# T1 sequence (P02787 20-698, species assumed): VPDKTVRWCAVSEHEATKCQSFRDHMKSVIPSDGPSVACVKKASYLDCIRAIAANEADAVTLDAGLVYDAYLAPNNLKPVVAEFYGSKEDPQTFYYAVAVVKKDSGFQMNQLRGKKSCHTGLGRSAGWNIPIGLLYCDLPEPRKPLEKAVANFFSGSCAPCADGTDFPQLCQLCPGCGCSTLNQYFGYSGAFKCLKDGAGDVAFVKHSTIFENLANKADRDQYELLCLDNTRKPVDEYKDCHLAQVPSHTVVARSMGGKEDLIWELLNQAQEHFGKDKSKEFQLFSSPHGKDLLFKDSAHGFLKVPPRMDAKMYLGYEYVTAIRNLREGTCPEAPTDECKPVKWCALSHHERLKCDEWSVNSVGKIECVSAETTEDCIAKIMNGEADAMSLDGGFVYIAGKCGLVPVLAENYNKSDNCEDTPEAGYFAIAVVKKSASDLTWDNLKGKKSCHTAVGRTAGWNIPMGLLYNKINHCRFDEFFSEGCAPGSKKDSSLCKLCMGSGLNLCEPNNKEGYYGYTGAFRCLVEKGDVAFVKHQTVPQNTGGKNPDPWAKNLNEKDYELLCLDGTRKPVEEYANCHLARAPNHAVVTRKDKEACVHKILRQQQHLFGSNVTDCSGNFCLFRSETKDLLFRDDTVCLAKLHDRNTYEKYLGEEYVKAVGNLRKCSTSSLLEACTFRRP
compound,measurement,setting,value
"COc1cccc2c1C(=O)c1c(O)c3c(c(O)c1C2=O)C[C@@](O)(C(=O)CO)C[C@@H]3O[C@H]1C[C@H](N)[C@H](O)[C@H](C)O1 [DOX, doxorubicin, reference compound]",mortality rate,DOX-induced HF mice [1]; single i.p. 15 mg/kg DOX,50%
same,TFRC level in mouse myocardium,TFRC [2],decreased levels of both transferrin and TFRC
same,"LDH release, DOX alone",[3],elevation in the release of lactate dehydrogenase (LDH)
same,serum CK activity,DOX-induced HF mice [4],markedly increased
same,serum LDH activity,DOX-induced HF mice [4],markedly increased
same,decrease in transferrin expression in heart tissue,"transferrin [5]; DOX-treated mice, immunoblot ratio to GAPDH",over 50%
same,increase in the number of trypan blue-positive cells,"[6]; 8.6 μmol/L DOX for 24 h, compared with solvent control",approximately fourfold
same,myocardial iron content,[7],significant loss of iron
same,"ROS levels, DOX alone",[8],dramatically increased
CC(C)[C@@H]1NC(=O)[C@@H]2Cc3ccc(cc3)O[C@H]3C[C@H](NC3=O)C(=O)N3CCC[C@H]3C(=O)N[C@@H](Cc3ccc(O)cc3)C(=O)N[C@@H](C(=O)N[C@@H](C(C)C)C(=O)N2)c2cc(ccc2O)C[C@@H](C(=O)O)NC1=O [Glycnsisitin A],half-life of transferrin protein (in words),transferrin [9],could increase the half-life of transferrin protein
same,overall survival rate,DOX-induced HF mice [1]; 200 mg/kg i.p. daily Days 15–28 after DOX 15 mg/kg i.p.,90%
same,"survival rate, dose dependence","DOX-induced HF mice [1]; 50, 100, 200 mg/kg i.p. daily Days 15–28 after DOX",increased in a dose-dependent manner
same,LDH content in supernatant,[10],much lower
same,transferrin mRNA level,transferrin [11],did not affect the mRNA content of transferrin
same,content of immunoprecipitated transferrin,[12],much higher
same,pathology score,DOX-induced HF mice [13]; H&E,lower pathology score
same,collagen deposition,DOX-induced HF mice [13]; Masson trichrome,lesser collagen deposition
same,TFRC level in mouse myocardium,TFRC [2],consistent with the trend observed for TFRC
same,"LDH release, DOX + glycnsisitin A",[3],significantly suppressed
same,serum CK activity,DOX-induced HF mice [4],completely reversed
same,serum LDH activity,DOX-induced HF mice [4],completely reversed
same,TFRC stability (in words),TFRC [14],decreased TFRC stability
same,total ATP levels following DOX induction,"[15]; presence vs absence of glycnsisitin A, with DOX",a substantial difference was observed
same,"total ATP levels, normal conditions",[15]; primary cardiomyocytes without DOX,did not have an impact on ATP levels
same,cell survival (alamar blue),[16],proved the primary cell protective function
same,total transferrin level in mouse myocardium,transferrin [5]; regardless of the presence of DOX,significantly increased the total transferrin levels
same,ATP production,[17],noticeably augmented ATP production
same,mitochondrial ROS generation,[18],significantly attenuated the excessive generation of mitochondrial ROS
same,"iron content, DOX-treated cardiomyocytes",[19],restored the decline in iron content
same,Kd,transferrin [20],2410 nM
same,cardiotoxicity / cell death (trypan blue),[6]; DOX 8.6 μmol/L + glycnsisitin A,significantly attenuated the cardiotoxicity induced by DOX and reduced cell death
same,myocardial iron content,[7],effectively restored to normal
same,diastolic LV anterior wall diameter (LVAWd),DOX-induced HF mice [21],thicker diastolic LV anterior wall diameter
same,BNP level,DOX-induced HF mice [22],lower levels
same,NT-proBNP level,DOX-induced HF mice [22],lower levels
same,TFRC mRNA level / transcription,TFRC [23],increased the TFRC transcription
same,"cardioprotective activity, relative to glycnsisitins B and C",H9C2 cardiomyocytes,stronger cardioprotective activity than glycnsisitins B and C
"C[C@@H](CN1CC(=O)NC(=O)C1)N1CC(=O)NC(=O)C1 [dexrazoxane (DXZ), dexrazoxane]",chemotherapy resistance,cancer cells,potential to confer chemotherapy resistance to cancer cells
ferric derisomaltose [ferric derisomaltose (FDI)],HF symptoms and rehospitalization,HF patients,could alleviate HF symptoms and reduce rehospitalization
